Tested on: MS2 coat protein
Assay: apparent Kd, MS2 coat protein; higher = weaker binding; RNA-MaP array; FMN 200 µM where present
In short: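 Stalled E. coli RNA polymerase produced the designs on Illumina sequencing-chip clusters. SNAP-549-labelled MS2 coat protein was added from 0.7 or 1.5 nM, doubling to 3 µM, without and then with constant ligand, in 100 mM Tris-HCl pH 7.5, 80 mM KCl, 4 mM MgCl2, BSA, DTT, yeast tRNA and Tween-20. The apparent Kd is the median of filtered per-cluster fits of green signal normalised to red-channel RNA signal and control-cluster median Fmax.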

[1] = designed as: OFF switch for flavin mononucleotide, no ligand
[2] = ligand present: flavin mononucleotide, designed as: OFF switch for flavin mononucleotide
[3] = designed as: ON switch for flavin mononucleotide, no ligand
[4] = ligand present: flavin mononucleotide, designed as: ON switch for flavin mononucleotide

## UAUAAUCGAGGAUAUACAUGAGGAUCACCCAUGUGUUGCCGCGUGACAUGAUCGUCAGGUAGAAGGCGAUUAUA
[1]
  apparent Kd: 189 nM
[2]
  apparent Kd: 39.7 nM

## AGUCGGAGCAGAGGAUAUACAUGAGGAUCACCCAUGUAAUAAGAUCAAGCCUGGAAACAGGCAAUGUAGAAGGCUGCUCCGACA
[1]
  apparent Kd: 34.2 nM
[2]
  apparent Kd: 338 nM

## AGGAAGUAAAGAGACAUGAGGAUCACCCAUGUGACUGCAUCACAGGAUAUGUCGAGCGAAGCACAACAGAAGGGUGAUCAGGGC
[3]
  apparent Kd: 65.2 nM
[4]
  apparent Kd: 120 nM

## ACCGUAUGAACAUGAGGAUCACCCAUGUAUCCGAAAAGGAAUGAGGAUAUCGAUAGCAAAGCUAUCGAGAAGGCAUGGGACGGU
[3]
  apparent Kd: 742 nM
[4]
  apparent Kd: 389 nM

## GAUUAACAUGAGGAUCACCCAUGUCGUAUUAUGGGAGGAUAUACGUGGACCGUAGUCCGCGUAGAAGGCCUAAUUG
[3]
  apparent Kd: 93.8 nM
[4]
  apparent Kd: 28.7 nM

## ACAUGAGGAUCACCCAUGUAGAAUGAAGAAGGUAGAUACUUGUGACUCACCCAUGUACAUAGGACUAAGGAUAUUCUAAUAAUU
[3]
  apparent Kd: 26.3 nM
[4]
  apparent Kd: 13 nM

## AAAUAACCUAGCAAAAUUUCCUCACAUGAGGAUCACCCAUGUAGAAGGCUGUCCUAAAAUAGGACAGAGGAUAUACAUGCUAGG
[1]
  apparent Kd: 10.6 nM
[2]
  apparent Kd: 171 nM

## CUUCAGUCAGGAUAUGUUAAUCUCACCACUCGGCGAGCCGGACAGAAGGGACAUGAGGAUCACCCAUGUUAAAA
[1]
  apparent Kd: 39.1 nM
[2]
  apparent Kd: 23.4 nM

## GGUCGUCACAUUAACAUGAGGAUCACCCAUGUAAAAUAACAUGAGGAUAUGCAUCCUAAUUGGAUGCAGAAGGCAUGGACGACC
[3]
  apparent Kd: 7.86 nM
[4]
  apparent Kd: 6.02 nM

## GCUCGUGGACAGAAGGCGACAUGAGGAUCACCCAUGUUGGCUCGGGUAUGACCAAUCCGCAUGAUCGAGGAUAUGUCUGCGGGC
[1]
  apparent Kd: 419 nM
[2]
  apparent Kd: 19.2 nM

## AUUAAACAUGAGGAUCACCCAUGUCAACAAAGUCGAGGAUAUGGGCAAAUAAAAUAUGAACCAGAAGGCGAAUAAU
[3]
  apparent Kd: 213 nM
[4]
  apparent Kd: 38.2 nM

## GACAUGAGGAUCACCCAUGUCCAACCAGAAGGCCAGGAAUCGGACCCGUGUAUCGGGUUCGAGAUGGAGGAUAUGGGCGCCGAA
[3]
  apparent Kd: 78.2 nM
[4]
  apparent Kd: 34.1 nM

## UUAUGGAUCACAGGAUAUCCAAGGGCGCGUCUGGCGCGCUCACAUGAGGAUCACCCAUGUCGAGUGGAGAAGGGUGGUUGACGG
[3]
  apparent Kd: 466 nM
[4]
  apparent Kd: 68.3 nM

## GCCUUGUCAGGAUAUCCGCGCGGGUGGCGCAUGCACUGCGUGGAGAAGGGACAUGAGGAUCACCCAUGUGCGUA
[1]
  apparent Kd: 89.2 nM
[2]
  apparent Kd: 317 nM

## UAAUCUCAGAUAGGAUAUAUAGGAUGAUUUAAGACUGAACAUGAGGAUCACCCAUGUGAUUAUCUGUAGAAGGAUCAAUUAGCC
[3]
  apparent Kd: 476 nM
[4]
  apparent Kd: 365 nM

## GUCUUGUCAGGAUAUCUUACAUAACAAUCGUAGUUACAAUUGGAGAAGGGACAUGAGGAUCACCCAUGUUAGCC
[1]
  apparent Kd: 18.7 nM
[2]
  apparent Kd: 21 nM

## GUGUACAGAGGAUAUGCUUGAAUCUAGCGAAGCUAGGUUCGACAUGAGGAUCACCCAUGUAGAAGGCUGUACAC
[1]
  apparent Kd: 13.6 nM
[2]
  apparent Kd: 12.7 nM

## UGGUACUAGGGAGGAUAUGGGAAGAUACAUGAGGAUCACCCAUGUUUAAGAAUGCCGAGAGGCAACUAGAAGGCCCUAUUACCU
[3]
  apparent Kd: 365 nM
[4]
  apparent Kd: 20.1 nM

## CUCAUGUGAGGAUAUCAGUAGUAAAAAAAUAAAAUUACUACUGAGAAGGCACAUGAGGAUCACCCAUGUGCCAA
[1]
  apparent Kd: 16.1 nM
[2]
  apparent Kd: 28.6 nM

## GCGUGUAAUGUAGGAUAUGACACAGGAAACUGGUCAGAAGGACAUGAGGAUCACCCAUGUAAAAUGUUCAAGAAUAACACAUGC
[1]
  apparent Kd: 22.9 nM
[2]
  apparent Kd: 37.8 nM

## UUAAUUAAUUAAUUGCAGUUACAUGAGGAUCACCCAUGUAUAUAGGAUAUCGUCAGGAAUACUGACGAGAAGGAUAUACUCUGC
[1]
  apparent Kd: 21.6 nM
[2]
  apparent Kd: 26.7 nM

## UACAUCUCGUAAGGAUAUACACGAGAUUCAAGUGUAGAAGGUACUAACAUGAGGAUCACCCAUGUAUACAUGGAUAAUAGAUAU
[3]
  apparent Kd: 91.6 nM
[4]
  apparent Kd: 59.7 nM

## GCACUGGAUGUAGGAUAUCAGGACGAUAAGUCCUGAGAAGGACAUGAGGAUCACCCAUGUAAAACUCCACCAGUGCAUAAUAUA
[1]
  apparent Kd: 13.1 nM
[2]
  apparent Kd: 17.9 nM

## AAAACAUGAGGAUCACCCAUGUAAAGAACGGUUAAUAGAAGUGAGGAUAUACUAAAUUUUAGGUAGUAGAAGGCACUGGGUACA
[3]
  apparent Kd: 21.5 nM
[4]
  apparent Kd: 22.5 nM

## ACAACAGGCAGAGGAUAUGACUGGGUAGGAGUAACAUGAGGAUCACCCAUGUUAGAAGGCUGCGUCAAACAGCGAAAGGUACGC
[1]
  apparent Kd: 52.4 nM
[2]
  apparent Kd: 91.6 nM

## CGAUAACAUAGUUAUCCGUAGCGAACAUGAGGAUCACCCAUGUAGGAUAUGUUACUAAACUAGUAACAGAAGGACAUGAGUAUU
[1]
  apparent Kd: 154 nM
[2]
  apparent Kd: 407 nM

## GACAAGUGAGGAUAUCUGAUGUCUAACUUCGGUUAGACAUCAGAGAAGGCACAUGAGGAUCACCCAUGUCUGUC
[1]
  apparent Kd: 30.7 nM
[2]
  apparent Kd: 20.8 nM

## GUGAAACAUGAGGAUCACCCAUGUGAGGAUAUGUUUUAGUACUGCUGACAGUACAUCUAUAGAAGGCACAAAGG
[1]
  apparent Kd: 26.8 nM
[2]
  apparent Kd: 29.9 nM

## GUACAGUAGUGAGGAUAUACGAGAUCGAUAGAUCGGCGAUCCAUUAAUACAUGAGGAUCACCCAUGUAGAAGGCACUUCUGUAC
[1]
  apparent Kd: 5.84 nM
[2]
  apparent Kd: 82.5 nM

## AGCUAGUCAGGAUAUACGAACAUGUCAUUAGACGUGAAGGGACAUGAGGAUCACCCAUGUAGAAGGGACUAGCA
[1]
  apparent Kd: 40 nM
[2]
  apparent Kd: 134 nM

## UCGGCGCGAGGAUAUGCGGUUGCUUGGUAGGGUCGUGGCGUACAUGAGGAUCACCCAUGUAGAAGGCGCGCCGC
[1]
  apparent Kd: 19.6 nM
[2]
  apparent Kd: 25.9 nM

## UAAAUAUUAAAAGGAUAUUCAUACCGGAAACGGACAUGAGGAUCACCCAUGUGGCGAAAGCCUUGGGAGAAGGUAUUAUAAAAU
[3]
  apparent Kd: 333 nM
[4]
  apparent Kd: 248 nM

## AAUGAGACCGCAGGAUAUCCACAUGAGGAUCACCCAUGUUCUCAGGUCGUAAGCACGACCUGCGAGGAGAAGGGCGACCUCAUA
[3]
  apparent Kd: 395 nM
[4]
  apparent Kd: 33.8 nM

## GGCGUUCGCACAGGAUAUGCAUUAGACAUGAGGAUCACCCAUGUAGGCUAAGCAGAAGGGUGGGUGUGUCUAAGGAAAUUCUUC
[3]
  apparent Kd: 172 nM
[4]
  apparent Kd: 42.4 nM

## AAACCGUGUGGAGGAUAUGCAGUUGAGGUGAGGUGGCAACUCUAUACGACAGCAGAAGGCCACAUGAGGAUCACCCAUGUAGGU
[1]
  apparent Kd: 251 nM
[2]
  apparent Kd: 73.6 nM

## CGACUGUGAGGAUAUGGUGAGUAGUGCCUGAGCGCUGCUCACCAGAAGGCACAUGAGGAUCACCCAUGUAUAGC
[1]
  apparent Kd: 41.7 nM
[2]
  apparent Kd: 165 nM

## AAUAACAGAGGAUAUACUGUUUUAUGUGUUUGUUGUUUUAAACAUGAGGAUCACCCAUGUAGAAGGCUGAAUAA
[1]
  apparent Kd: 19.3 nM
[2]
  apparent Kd: 20.3 nM

## GUCGAUGUAGGAUAUUUCCACCCGCACAUGAGGAUCACCCAUGUGACCUUUUUCCGCUGGAAAGAAGGACGCGACA
[1]
  apparent Kd: 19.8 nM
[2]
  apparent Kd: 28.4 nM

## GAUACGUCAGGAUAUCUGAUGUCUAACUUCGGUUAGACAUCAGAGAAGGGACAUGAGGAUCACCCAUGUAUCAA
[1]
  apparent Kd: 42.6 nM
[2]
  apparent Kd: 56.7 nM

## AAGAAACAUGAGGAUCACCCAUGUAGAAAUAUGGGAGGAUAUACGAGGACGAAAGUCAAAGUAGAAGGCCUAAGAA
[3]
  apparent Kd: 56.9 nM
[4]
  apparent Kd: 27.4 nM

## UUGUUAUAUGUAGGAUAUGCAUAUUGUUGUUAUGCAGAAGGACAUGAGGAUCACCCAUGUAUAUUAUUGUUAUAUAUUGUAUAU
[1]
  apparent Kd: 25.4 nM
[2]
  apparent Kd: 34.6 nM

## UGGAUGGUAUGAGGAUAUGCGCGUGAAACGCGCGCAGAAGGCAUGUCAAUAGACAUGAGGAUCACCCAUGUAUUAUCCAUCCAA
[3]
  apparent Kd: 258 nM
[4]
  apparent Kd: 15.8 nM

## UUGAUUUUGUAAGGAUAUACUCUGUGAUGAAGAGUAGAAGGUACUUACAUGAGGAUCACCCAUGUUUAACGAGAUACUAAUCGU
[3]
  apparent Kd: 62.8 nM
[4]
  apparent Kd: 31.3 nM

## CCUCUACAUGAGGAUCACCCAUGUGAGGAUAUCUCGGAGCAACCACUUAAGGCGCUCCAGAGAAGGCACGUGUA
[1]
  apparent Kd: 20.6 nM
[2]
  apparent Kd: 28.9 nM

## UAUAUACAUGAGGAUCACCCAUGUAAGGAUAUGCAUUAUUAUUAUUAUUAUUAUUAUUGCAGAAGGUACAAUAU
[1]
  apparent Kd: 40.7 nM
[2]
  apparent Kd: 39.3 nM

## AUUAUAUAGAAAGGAUAUAGAUUAUUAUUUUAACAUGAGGAUCACCCAUGUAGCCUUAUGUAUAACUAGAAGGUUCAUUUAUUA
[1]
  apparent Kd: 72.8 nM
[2]
  apparent Kd: 94.4 nM

## GCGUCAGAAUUAAUUGUGACAGACAGAAGGCAAUAGUAUGUGUCCGACAUGAGGAUCACCCAUGUUGAGGAUAUGUCUUGACGC
[1]
  apparent Kd: 4.76 nM
[2]
  apparent Kd: 5.87 nM

## AGUACUACAGGAUAUACAUGAGUGAUACUCAUAUCCCUACUACAUGAGGAUCACCCAUGUAGAAGGGUAGUACA
[1]
  apparent Kd: 11.7 nM
[2]
  apparent Kd: 10.1 nM

## AAGGGACAUGAGGAUCACCCAUGUGAGGAUAUAUAAAUGUACCCGAUGGGAGUACACAAUAGAAGGCGCGGCUA
[1]
  apparent Kd: 40.7 nM
[2]
  apparent Kd: 32.8 nM

## CAUGUCCUCGCAGGAUAUGCUGGACUUUGUCCAGCAGAAGGGUGAUAACAUGAGGAUCACCCAUGUGGACAUGAUAUAUUUAAU
[3]
  apparent Kd: 28.1 nM
[4]
  apparent Kd: 1720 nM

## AUUAUGCAGCAGGAUAUCGAUCCGCGGUAUGAUCGAGAAGGGCUGACAUGAGGAUCACCCAUGUGCGUCCUAGG
[1]
  apparent Kd: 39.8 nM
[2]
  apparent Kd: 147 nM

## CGUCGUCUACGACGCACAUGAGGAUCACCCAUGUGGCAGACACAGGAUAUCCGUUGGAAUGUCCAGGAGAAGGGUGAUCGCAUA
[3]
  apparent Kd: 38.6 nM
[4]
  apparent Kd: 77.5 nM

## UGCUACGGAGGAUAUACAUGAGGAUCACCCAUGUGAGAGAUUUGGCCGAGAGGCCAGUGUAGAAGGCCGUAGCU
[1]
  apparent Kd: 68.9 nM
[2]
  apparent Kd: 416 nM

## GGGCUCGGUGUGAGGAUAUCGGGCUCUAAAGGGCUCGAGAAGGCACAUGAGGAUCACCCAUGUAAGUCGGGCUC
[1]
  apparent Kd: 14.8 nM
[2]
  apparent Kd: 15 nM

## UUGAUUAUACAAGGAUAUCAAUUGUAAUUAAGACUUACAUGAGGAUCACCCAUGUUAAUAUUUUUUGAGAAGGUGUAUUUUCAG
[3]
  apparent Kd: 25.4 nM
[4]
  apparent Kd: 21.9 nM
